# Most compounds without a hit are left out; they make up all but 2.4% or so of the library.
# Rpn11 inh: inhibitors of human proteasome Rpn11; O00487; human 26S proteasome, Ub4-pepOG fluorescence polarization; 20S core pre-blocked with epoxomicin; inhibition, % at 20 µM; actives 0.59% (n = 360,000);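 active = inhibition at 20 µM, scaled to each plate's controls, above about 33%, limit read from the data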
# HNF4A DNA FP: change in binding of human HNF4 alpha to DNA | AID 1224865 | actives 0.3% (n = 360,000) | P41235 | HNF4a-FITC DNA binding, fluorescence polarization, 1 h | activity change, % at 10 µM; in the data active = activity change above about 30%, passing the limit was not always enough
# Neddylation inh: cullin neddylation inhibition; P61081+Q13564; TR-FRET cullin neddylation, biochemical; inhibition, % at 25 µM; actives 0.58% (n = 360,000); AID 651699; in the data active = inhibition above about 36%
# Target sequence (P61081 whole entry, looked up): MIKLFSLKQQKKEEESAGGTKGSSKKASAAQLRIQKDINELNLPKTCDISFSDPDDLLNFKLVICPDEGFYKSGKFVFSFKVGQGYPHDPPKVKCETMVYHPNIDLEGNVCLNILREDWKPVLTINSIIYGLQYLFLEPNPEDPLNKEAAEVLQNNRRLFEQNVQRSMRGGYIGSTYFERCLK
# Target sequence (Q13564 whole entry, looked up): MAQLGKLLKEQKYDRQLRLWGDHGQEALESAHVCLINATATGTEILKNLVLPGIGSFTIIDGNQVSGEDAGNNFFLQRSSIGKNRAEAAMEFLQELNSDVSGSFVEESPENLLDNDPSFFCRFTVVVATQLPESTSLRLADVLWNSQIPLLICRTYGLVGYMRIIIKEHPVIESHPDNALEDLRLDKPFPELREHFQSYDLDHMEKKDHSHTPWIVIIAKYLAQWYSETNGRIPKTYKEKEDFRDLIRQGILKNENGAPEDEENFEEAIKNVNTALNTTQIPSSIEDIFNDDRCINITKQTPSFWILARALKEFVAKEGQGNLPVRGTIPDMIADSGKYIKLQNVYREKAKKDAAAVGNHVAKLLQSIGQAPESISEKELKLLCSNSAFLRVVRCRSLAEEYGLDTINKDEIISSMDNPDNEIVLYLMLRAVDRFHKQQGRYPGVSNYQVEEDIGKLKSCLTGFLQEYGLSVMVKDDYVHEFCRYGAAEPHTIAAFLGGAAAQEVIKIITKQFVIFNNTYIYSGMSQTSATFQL
# TPT1 inhibitor: blocks Candida albicans tRNA 2'-phosphotransferase; recombinant caTPT1, FP RNA substrate dephosphorylation; inhibition, % at 5 µM; actives 0.81% (n = 300,000);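 active = inhibition above the mean of all tested compounds plus 3 SD, set per screening campaign, cut at about 24% in these data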;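 note: plate controls were DMSO alone for no effect and ferristatin control at 100 nM for full effect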
# Rin1-Abl PPI inh: inhibitors of human Rin1-Abl protein interaction | P00519+Q13671 | actives 0.4% (n = 360,000) | TR-FRET Rin1/Abl binding, biochemical | inhibition, % at 7.35 µM; in the data active = inhibition above about 5%, passing the limit was not always enough
# CSN inh: CSN deneddylation inhibition. inhibition, % at 12.5 µM. AID 651999. Q92905. Purified CSN, SCF-Nedd8-OG deneddylation, fluorescence polarization. actives 0.38% (n = 360,000);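 active = pattern-corrected inhibition above about 35%, with an unprinted fluorescence ratio check between 0.5 and 1.5, limit read from the data, passing the limit was not always enough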;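 note: 0% = enzyme with substrate and 100% = substrate without enzyme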
#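 Assay system: purified human Csn5 enzyme expressed in HEK293T cells; Input: 0.24 nM Csn5 enzyme, final concentration; Reagent: 10 nM SCFSkp2-Nedd8OG; Compound dosing: 12.5 µM single point; Times: reaction 90 min, room temperature; Technique: fluorescence polarization readout.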
# Rin1 Abl conf: Rin1-Abl interaction inhibition confirmation; actives 49% (n = 1,300); AID 602124; shares compounds with Rin1-Abl PPI inh; TR-FRET Rin1-Abl binding, purified proteins; inhibition, % at 7.35 µM
# GFP quencher: quenches GFP fluorescence, counter-screen for Rin1-Abl inhibitors; inhibitors/quenchers counterscreen; AID 602125; inhibition, % at 6.75 µM; actives 8.5% (n = 1,300); shares compounds with Rin1-Abl PPI inh;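 note: ABL1-eGFP fusion protein alone without its partner RIN1-SBP; 0% = protein with vehicle and 100% = wells lacking protein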
# Neddyl inh conf: confirmation of human cullin neddylation inhibitors | shares compounds with Neddylation inh | TR-FRET cullin neddylation biochemical assay | calls only at 25 µM | actives 13% (n = 1,800) | AID 652217; in the data active = inhibition above about 40%;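 note: neddylation substrate is the cullin 1 ring ligase complex with SKP2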
# MMP-2 counter: blocks human MMP-2 in a CSN deneddylation counter-screen | recombinant MMP-2, FRET substrate fluorescence, 60 min | actives 33% (n = 540) | shares compounds with CSN inh | inhibition, % at 16.6 µM | AID 720655;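 active = corrected plate-normalized z-score of 5 or more, or -5 or less, or inhibition of 15% or more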;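 note: plate controls were DMSO wells with enzyme for no effect and buffer wells lacking MMP-2 for full effect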
# Thrombin cntr: blocks bovine thrombin in a CSN deneddylation counter-screen. actives 49% (n = 540). AID 720656. bovine thrombin cleavage of Ub4-pepOG, fluorescence polarization. shares compounds with CSN inh. inhibition, % at 16.6 µM;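 active = inhibition at or above a set limit, with a fluorescence interference ratio between 0.5 and a set maximum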
# An asterisk follows results filed as active; i = inactive; x = not tested or not shown; + = active, no number. Cut-off read from the data, not from the text of the source, unless noted: active = inhibition above about 6.5%; inactive = the rest.
SMILES,Rpn11 inh,HNF4A DNA FP,Neddylation inh,TPT1 inhibitor,Rin1-Abl PPI inh,CSN inh,Neddyl inh conf,others
O=C1C(O)=C(O)C(=O)c2ccccc21,-8,-3,-39,-2,24*,6,x,
COc1ccc2nc(CC(C)(C)CC(=O)O)c[n+]([O-])c2c1,0,0,51*,-4,-1,-4,x,
CCCc1c(C(=O)Nc2cc(C)on2)cnn1-c1ccccc1,0,1,-1,-3,8.7*,0,x,Rin1 Abl conf=-1;GFP quencher=-1
Cc1ccc(NC(=O)NC(=O)N(C(C)C)S(C)(=O)=O)nc1,-11,-1,53*,-1,0,-5,x,
COc1ccc(S(=O)(=O)N2c3cc(Cl)ccc3Oc3nc4ccccc4nc32)cc1,0,3,28,2,0,4,x,
O=C1Nc2ccccc2N(O)N1c1ccc(Cl)cc1,2,-6,6,0,-2,-1,x,
O=C(Nc1ccc2nsnc2c1)N1CCCCC1,-4,-1,44*,-1,-5,1,i,
CNS(=O)(=O)c1cccc(C(=O)OCC(=O)c2ccc(S(=O)(=O)N3CCCCC3)cc2)c1,2,-1,-2,1,1,-2,x,
NS(=O)(=O)c1ccc(NC(=O)COc2ncnc3c2cnn3-c2ccccc2)cc1,3,1,12,4,5.5*,0,x,Rin1 Abl conf=6;GFP quencher=0
CC(Oc1cccc(Cl)c1)C(=O)NNC(=O)c1cccnc1 (stereo not drawn),0,0,2,x,2,-4,x,
CN(C)c1ccc(C(=O)N=c2sccn2C)cc1[N+](=O)[O-],-17,7,-31,-1,-9,1,x,
Nc1ccc2c(c1)C(=O)C(=O)c1ccccc1-2,0,2,-120,3,10*,51*,x,Rin1 Abl conf=5;GFP quencher=4;MMP-2 counter=5;Thrombin cntr=-26
COCCCNC(=O)/C(C#N)=C/c1c(N2CCN(c3ccc(OC)cc3)CC2)nc2c(C)cccn2c1=O,-6,1,55*,-1,2,4,i,
O=C(O)c1cc(OCc2ccccc2)cc(OCc2ccccc2)c1,-6,2,5,-1,3,5,x,
CN(C(=O)c1ccc(NC(=O)Cc2ccc(NC(=O)C3CCN(C(=O)CCc4ccccc4)CC3)cc2)cc1)C1CC1,7,1,-5,x,12*,-4,x,Rin1 Abl conf=17*;GFP quencher=0
Cc1cc(C)n(-c2ccnc3cc(Cl)ccc23)n1,2,1,-7,1,0,-1,x,
Cc1cc(N/N=C/c2ccccc2O)nc(N2CCOCC2)n1,-4,2,14,-2,-5,8,x,
CCCS(=O)(=O)N1CCN(Cc2ccccc2[N+](=O)[O-])CC1,5,-6,-10,-2,9.5*,-7,x,Rin1 Abl conf=0;GFP quencher=0
Cc1ccc(C(O)c2ncc(-c3cccc4ccccc34)[nH]2)cc1F (stereo not drawn),-6,-5,42*,x,-5,6,i,
COc1ccc(-n2nnnc2SC(C)C(=O)NC2CCCC2)cc1 (stereo not drawn),0,1,-14,x,2,-4,x,
COc1cc(/C=C/C(=O)Nc2ccc(N3CCCCC3)c(S(=O)(=O)Nc3ccccc3Cl)c2)cc(OC)c1OC,2,-1,42*,0,0,-4,i,
O=C(CSCc1cccc(F)c1)N1CCN(c2ccccc2)CC1,-3,6,-1,1,-3,2,x,
CN(C)c1ccc(-c2cc([C@H]3[C@@H]4C=CCC[C@@]4(C)C(=O)N3Cc3ccccc3)ccc2F)cc1,6,1,-56,1,0,-3,x,
Cc1ccc(C)c2[nH]c(=O)c(C(c3nnnn3Cc3ccco3)N3CCc4ccccc4C3)cc12 (stereo not drawn),-10,-2,9,18,6.2*,2,x,Rin1 Abl conf=0;GFP quencher=2
COc1ccccc1CNc1nc(NCCNC(C)=O)c2sccc2n1,-7,-1,-5,x,19*,-1,x,Rin1 Abl conf=15*;GFP quencher=0
SMILES,Rpn11 inh,HNF4A DNA FP,Neddylation inh,TPT1 inhibitor,Rin1-Abl PPI inh,CSN inh,Neddyl inh conf,others
Cc1ccc2c(c1)c1c3n2CCN(C(=O)C2CC2)C3CCC1 (stereo not drawn),2,0,45*,-5,-2,-3,i,
COc1cccc(N=C2SC(C(=O)Nc3ccc(F)cc3)CC(=O)N2C)c1 (stereo not drawn),-6,1,1,-1,10*,3,x,Rin1 Abl conf=-1;GFP quencher=-1
CCN(CC)c1ccc(/C=N/N(c2ccccc2)c2ccccc2)c(O)c1,10,6,14,3,3,-1,x,
OC[C@@H]1CCCN1Cc1cn(-c2ccccc2)nc1-c1ccc2c(c1)OCO2,-10,-1,40*,0,2,4,i,
COC1=CC(=O)CC(C)C12Oc1c(Cl)c(OC)cc(OC)c1C2=O (stereo not drawn),-4,1,37,-2,-3,1,x,
O=C(NCCCc1ccccc1)c1ccccc1O,-4,7,42*,1,-1,3,i,
O=C1CC(c2ccc(O)c(O)c2)Oc2c1ccc(O)c2O (stereo not drawn),x,-22,20,15,49*,61,x,Rin1 Abl conf=46*;GFP quencher=25*
CCN(CC)c1ccc(/C=N/NC(=O)c2cc(C)nc3ccccc23)cc1,-5,-2,-20,1,1,-5,x,
O=C(NCCCN1CCOCC1)c1ccc2c(c1)N(Cc1cccc(Cl)c1)C(=O)CS2,0,2,-5,0,3,-1,x,
CN(C)c1ccc(-c2[nH][nH]c(=O)c2NC(=O)c2ccccn2)cc1,1,3,45*,x,34*,6,i,Rin1 Abl conf=11*;GFP quencher=0
C=CCOc1ccc(/C=C2\C(=N)N3N=C(S(=O)(=O)CC)SC3=NC2=O)cc1OC,5,7,-18,5,2,4,x,
Cn1cccc1/C=C1/SC(=O)N(CC(=O)N2CCCC2)C1=O,0,-1,-21,4,-5,-4,x,
O=[N+]([O-])c1ccccc1CN1CCN(S(=O)(=O)Cc2ccccc2)CC1,-10,1,-3,1,2,4,x,
O=S(=O)(c1ccc(S(=O)(=O)N2CCN(C3CCCCC3)CC2)cc1)N1CCCCCC1,-9,2,2,x,-4,-2,x,

# Screening results: PubChem BioAssay, several laboratories
